Key:
T47D = assay: Cytotoxicity against human T47D cells after 2 days by cell counting kit-8 analysis; type: functional, cell-based; conditions: 48 h
In short: (§1)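 Cells grown per supplier's instructions, seeded at 2-4 × 10⁴ cells/well and incubated overnight in medium with 10% FBS at 37 °C, 5% CO₂. On day 2, after 4 h FBS starvation, medium was replaced with medium containing graded compound concentrations. Absorbance read at 450 nm. IC50 from a four-parameter logistic fit. Three independent experiments in triplicate, mean ± S.D.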

HCT-15 = assay: Cytotoxicity against human HCT15 cells after 2 days by cell counting kit-8 analysis; type: functional, cell-based; conditions: HCT-15, 48 h; in short: as §1
DU-145 = assay: Cytotoxicity against human DU145 cells after 2 days by cell counting kit-8 analysis; type: functional, cell-based; conditions: DU-145, 48 h; in short: as §1
HEK293 = assay: Cytotoxicity against human HEK293 cells after 2 days by cell counting kit-8 analysis; type: cell-based; conditions: HEK293, 48 h; in short: as §1
[1] = target: DNA topoisomerase 2-alpha (Homo sapiens) (UniProt P11388); assay: Inhibition of human DNA topoisomerase-2alpha-mediated relaxation of supercoiled pBR322 at 20 uM after 30 mins using ethidium bromide staining by agarose gel electrophoresis
In short: (§2)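 200 ng supercoiled pBR322 with 1 unit human topo IIα, with or without compound. Buffer was 10 mM Tris-HCl pH 7.9, 50 mM NaCl, 5 mM MgCl₂, 1 mM EDTA, 1 mM ATP and bovine serum albumin. Incubated 30 min at 30 °C, stopped with EDTA. Products run on 1% agarose gel, 25 V, 4 h, TAE buffer. Compound stocks 20 mM in DMSO.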

[2] = target: DNA topoisomerase 2-alpha (Homo sapiens) (UniProt P11388); assay: Inhibition of human DNA topoisomerase-2alpha-mediated relaxation of supercoiled pBR322 at 100 uM after 30 mins using ethidium bromide staining by agarose gel electrophoresis; in short: as §2
[3] = target: T1, DNA topoisomerase 1 (Homo sapiens) (UniProt P11387); assay: Inhibition of recombinant human DNA topoisomerase-1-mediated relaxation of supercoiled pBR322 at 100 uM after 30 mins using ethidium bromide staining by agarose gel electrophoresis
T1 sequence (whole entry): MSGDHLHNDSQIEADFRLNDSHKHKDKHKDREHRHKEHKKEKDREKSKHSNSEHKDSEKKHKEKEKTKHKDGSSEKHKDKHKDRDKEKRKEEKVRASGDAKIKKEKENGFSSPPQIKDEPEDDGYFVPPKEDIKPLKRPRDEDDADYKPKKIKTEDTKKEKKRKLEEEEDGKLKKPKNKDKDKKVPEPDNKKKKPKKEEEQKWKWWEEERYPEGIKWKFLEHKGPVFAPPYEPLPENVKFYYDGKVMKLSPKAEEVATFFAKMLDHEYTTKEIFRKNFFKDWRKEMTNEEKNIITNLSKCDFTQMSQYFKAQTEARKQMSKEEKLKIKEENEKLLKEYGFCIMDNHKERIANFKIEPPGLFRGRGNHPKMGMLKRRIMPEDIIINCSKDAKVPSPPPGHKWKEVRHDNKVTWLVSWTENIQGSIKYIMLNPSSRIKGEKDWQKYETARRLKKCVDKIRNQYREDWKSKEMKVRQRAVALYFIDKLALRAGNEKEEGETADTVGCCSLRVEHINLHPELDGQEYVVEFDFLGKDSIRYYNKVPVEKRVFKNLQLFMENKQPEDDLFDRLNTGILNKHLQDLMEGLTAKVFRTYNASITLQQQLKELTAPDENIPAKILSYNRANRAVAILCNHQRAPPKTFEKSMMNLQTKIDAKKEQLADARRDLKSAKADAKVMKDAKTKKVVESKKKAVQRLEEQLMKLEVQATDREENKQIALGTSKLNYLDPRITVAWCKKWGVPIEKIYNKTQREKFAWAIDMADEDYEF
In short: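 Compounds from 20 mM DMSO stocks. 100 ng pBR322 plasmid DNA with 1 unit recombinant human topo I, with or without compound, 37 °C for 30 min. Relaxation buffer was 10 mM Tris-HCl pH 7.9, 150 mM NaCl, 0.1% BSA, 1 mM spermidine. Relaxation of supercoiled DNA assessed by gel imaging.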

Sequence of DNA topoisomerase 2-alpha (Homo sapiens) (P11388 whole entry): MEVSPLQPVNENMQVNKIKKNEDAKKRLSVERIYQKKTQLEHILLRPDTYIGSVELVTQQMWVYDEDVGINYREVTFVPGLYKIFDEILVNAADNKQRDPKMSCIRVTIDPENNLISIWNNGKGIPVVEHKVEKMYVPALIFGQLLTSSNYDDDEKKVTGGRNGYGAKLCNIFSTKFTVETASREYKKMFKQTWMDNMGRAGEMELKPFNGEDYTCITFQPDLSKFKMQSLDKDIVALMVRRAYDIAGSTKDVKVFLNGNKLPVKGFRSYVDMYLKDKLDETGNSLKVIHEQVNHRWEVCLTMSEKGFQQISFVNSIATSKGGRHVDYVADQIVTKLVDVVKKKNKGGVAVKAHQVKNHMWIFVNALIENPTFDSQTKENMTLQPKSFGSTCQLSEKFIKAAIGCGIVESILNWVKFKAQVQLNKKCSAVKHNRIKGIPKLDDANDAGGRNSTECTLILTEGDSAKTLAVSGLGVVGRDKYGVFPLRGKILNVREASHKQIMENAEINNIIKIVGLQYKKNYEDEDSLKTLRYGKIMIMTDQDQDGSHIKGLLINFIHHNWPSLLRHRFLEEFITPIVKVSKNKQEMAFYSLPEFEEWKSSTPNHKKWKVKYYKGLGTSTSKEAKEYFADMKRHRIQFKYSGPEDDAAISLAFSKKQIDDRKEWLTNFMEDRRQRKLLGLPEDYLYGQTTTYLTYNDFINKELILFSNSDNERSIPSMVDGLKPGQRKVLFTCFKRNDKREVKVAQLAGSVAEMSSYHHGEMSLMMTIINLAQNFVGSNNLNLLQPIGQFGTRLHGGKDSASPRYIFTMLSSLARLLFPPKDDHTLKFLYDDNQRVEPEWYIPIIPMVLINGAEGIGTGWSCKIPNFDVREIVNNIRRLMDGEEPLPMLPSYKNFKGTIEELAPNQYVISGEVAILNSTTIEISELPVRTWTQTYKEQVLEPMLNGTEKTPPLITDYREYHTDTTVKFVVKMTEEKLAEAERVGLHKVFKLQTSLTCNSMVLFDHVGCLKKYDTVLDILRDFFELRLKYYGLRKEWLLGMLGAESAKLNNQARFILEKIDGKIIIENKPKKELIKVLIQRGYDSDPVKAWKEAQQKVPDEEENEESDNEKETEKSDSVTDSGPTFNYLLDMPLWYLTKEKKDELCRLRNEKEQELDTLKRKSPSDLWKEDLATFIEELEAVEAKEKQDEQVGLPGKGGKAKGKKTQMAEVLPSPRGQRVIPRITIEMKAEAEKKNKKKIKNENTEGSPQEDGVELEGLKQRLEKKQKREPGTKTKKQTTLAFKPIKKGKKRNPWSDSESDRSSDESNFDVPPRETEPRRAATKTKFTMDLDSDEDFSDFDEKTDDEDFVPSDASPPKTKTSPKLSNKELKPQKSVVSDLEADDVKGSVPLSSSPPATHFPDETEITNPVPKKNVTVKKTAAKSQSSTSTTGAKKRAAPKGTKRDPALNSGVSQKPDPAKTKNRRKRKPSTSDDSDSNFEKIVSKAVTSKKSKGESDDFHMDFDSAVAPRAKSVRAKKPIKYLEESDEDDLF

SMILES | IC50 (T47D) [µM] | IC50 (HCT-15) [µM] | IC50 (DU-145) [µM] | IC50 (HEK293) [µM] | inhibition [1] [%] | inhibition [2] [%] | inhibition [3] [%]
Oc1ccc(-c2cc(-c3cccc(Cl)c3)nc(-c3ccco3)c2)cc1 | 5.22 | 8.02 | 5.75 | 2.88 | 0 | 71.3 | 25.5
Oc1cccc(-c2cc(-c3ccncc3)nc(-c3ccc(Cl)cc3)c2)c1 | 3.33 | 2.63 | 2.51 | 2.89 | 12.9 | 51.7 | 8
Oc1ccc(-c2cc(-c3ccccn3)nc(-c3ccccc3Cl)c2)cc1 | – | – | – | – | – | 21.1 | 5.2
Oc1cccc(-c2cc(-c3ccncc3)nc(-c3cccc(Cl)c3)c2)c1 | – | – | – | – | – | 13.9 | 0
Oc1cccc(-c2cc(-c3cccnc3)nc(-c3ccccc3Cl)c2)c1 | – | – | – | – | – | 0 | 0
Oc1cccc(-c2cc(-c3ccncc3)nc(-c3ccccc3Cl)c2)c1 | – | – | – | – | – | 0.7 | 0
Oc1cccc(-c2cc(-c3ccccc3)nc(-c3ccccc3Cl)c2)c1 | 2.92 | 2.93 | 1.48 | 1.76 | 23 | 83 | 3.2
COc1cc([C@@H]2c3cc4c(cc3[C@@H](O[C@@H]3O[C@@H]5CO[C@@H](C)O[C@H]5[C@H](O)[C@H]3O)[C@H]3COC(=O)[C@H]23)OCO4)cc(OC)c1O [ETOPOSIDE] | 2.39 | 1.17 | 1.21 | 1.21 | 20 | – | –
Oc1ccc(-c2cc(-c3ccncc3)nc(-c3ccccc3Cl)c2)cc1 | – | – | – | – | – | 0 | 9.9
Oc1cccc(-c2cc(-c3ccco3)nc(-c3ccccc3Cl)c2)c1 | 2.01 | 2.23 | 1.63 | 1.86 | 8.6 | 77.9 | 0
Oc1cccc(-c2cc(-c3ccccn3)nc(-c3ccccc3Cl)c2)c1 | – | – | – | – | – | 19.1 | 0
Oc1ccc(-c2cc(-c3ccccc3)nc(-c3cccc(Cl)c3)c2)cc1 | 4.79 | 6.1 | 5.36 | 2.82 | 0.5 | 76.8 | 0
Oc1cccc(-c2cc(-c3cccs3)nc(-c3ccccc3Cl)c2)c1 | 3.99 | 2.79 | 1.7 | 2.6 | 10.7 | 78.9 | 2.7
Oc1ccc(-c2cc(-c3ccc(Cl)cc3)nc(-c3ccco3)c2)cc1 | 6.26 | 7.02 | 7.28 | 5.72 | 36.2 | 84.1 | 15.8
Oc1ccc(-c2cc(-c3ccc(Cl)cc3)nc(-c3cccnc3)c2)cc1 | 29.3 | 20.7 | 22.8 | 27.4 | 11.9 | 59.1 | 18.8
Oc1cccc(-c2cc(-c3ccc(Cl)cc3)nc(-c3cccnc3)c2)c1 | 18.1 | 16.8 | 26.8 | 39.5 | 10.6 | 40.4 | 2.8
Oc1cccc(-c2cc(-c3ccsc3)nc(-c3cccc(Cl)c3)c2)c1 | 3.54 | 2.51 | 3.33 | 3.18 | 15.4 | 80.1 | 26.2
Oc1ccc(-c2cc(-c3ccsc3)nc(-c3ccccc3Cl)c2)cc1 | 6.11 | 5.83 | 3.89 | 5.93 | 29.2 | 80.5 | 4.1

SMILES | IC50 (T47D) [µM] | IC50 (HCT-15) [µM] | IC50 (DU-145) [µM] | IC50 (HEK293) [µM] | inhibition [1] [%] | inhibition [2] [%] | inhibition [3] [%]
Oc1cccc(-c2cc(-c3ccc(Cl)cc3)nc(-c3ccsc3)c2)c1 | 11.5 | 8.85 | 11.6 | 11.2 | 38.3 | 71.6 | 11.7
Oc1cccc(-c2cc(-c3cccnc3)nc(-c3cccc(Cl)c3)c2)c1 | – | – | – | – | – | 0 | 27.6
Oc1ccc(-c2cc(-c3ccncc3)nc(-c3cccc(Cl)c3)c2)cc1 | – | – | – | – | – | 0 | 29.2
COc1cccc2c1C(=O)c1c(O)c3c(c(O)c1C2=O)C[C@@](O)(C(=O)CO)C[C@@H]3O[C@H]1C[C@H](N)[C@H](O)[C@H](C)O1 [DOXORUBICIN] | 1.05 | 1.03 | 1.1 | 1.34 | – | – | –
Oc1ccc(-c2cc(-c3ccsc3)nc(-c3cccc(Cl)c3)c2)cc1 | 7.39 | 5.76 | 6.22 | 2.67 | 0 | 83.7 | 26
Oc1cccc(-c2cc(-c3ccc(Cl)cc3)nc(-c3ccco3)c2)c1 | 10.5 | 10.2 | 11.4 | 8.19 | 16.7 | 63.8 | 27.1
Oc1cccc(-c2cc(-c3cccc(Cl)c3)nc(-c3ccccn3)c2)c1 | – | – | – | – | – | 2.4 | 0.4
Oc1cccc(-c2cc(-c3ccccc3)nc(-c3cccc(Cl)c3)c2)c1 | 3.7 | 2.55 | 2.75 | 3.12 | 49.1 | 81.1 | 11.5
Oc1cccc(-c2cc(-c3ccsc3)nc(-c3ccccc3Cl)c2)c1 | 2.44 | 2.5 | 1.97 | 2.72 | 15.7 | 77.1 | 0
Oc1cccc(-c2cc(-c3cccc(Cl)c3)nc(-c3cccs3)c2)c1 | 3.41 | 2.61 | 2.65 | 3.15 | 39 | 80.4 | 7.6
Oc1cccc(-c2cc(-c3cccc(Cl)c3)nc(-c3ccco3)c2)c1 | 3.57 | 2.46 | 2.02 | 2.53 | 4.8 | 70.1 | 5.5
Oc1cccc(-c2cc(-c3ccccc3)nc(-c3ccc(Cl)cc3)c2)c1 | 11.3 | 8.11 | 11.2 | 11.6 | 53 | 76.3 | 7.1
Oc1ccc(-c2cc(-c3cccs3)nc(-c3ccccc3Cl)c2)cc1 | 5.87 | 5.43 | 4.19 | 5.22 | 8.2 | 78.3 | 2.2
Oc1cccc(-c2cc(-c3ccc(Cl)cc3)nc(-c3cccs3)c2)c1 | 10.5 | 9.28 | 11.6 | 11.8 | 54.2 | 75.5 | 15.1
Oc1ccc(-c2cc(-c3ccc(Cl)cc3)nc(-c3ccccn3)c2)cc1 | 25.9 | 21.3 | 22.5 | 27.2 | 13.1 | 66.7 | 12.7
CC[C@@]1(O)C(=O)OCc2c1cc1n(c2=O)Cc2cc3ccccc3nc2-1 [CAMPTOTHECIN] | 1.53 | 1.38 | 1.06 | 1.01 | – | – | –
Oc1ccc(-c2cc(-c3ccncc3)nc(-c3ccc(Cl)cc3)c2)cc1 | – | – | – | – | – | 2.4 | 5.9
Oc1ccc(-c2cc(-c3cccnc3)nc(-c3ccccc3Cl)c2)cc1 | – | – | – | – | – | 0 | 0.9
